The first data set has as its system Mus musculus. Kind of data set: Toxicity in mouse assessed as incidence of discomfort at 25 mg/kg, sc. The following applies: in vivo. The data set is classed as organism-based. More on the design: dose 25 mg/kg, route subcutaneous.
On to `COc1ccc(Nc2ccc(OC)c3ccccc23)cc1`, for which the Activity entry is “Non-toxic”.

Tested on in a further data set: not listed separately
Briefly: Ratio of drug level from brain to plasma in rat administered via intranasal route. The data set is classed as ADME. Conditions: inhaled or intranasal, read-out: BPR.
As for `CCN(C)C(=O)Oc1cccc([C@H](C)N(C)C)c1` [RIVASTIGMINE], the Kp came to 3.

Tested on in the next data set: not listed separately
Kind of data set: Inhibition of amyloid beta (1 to 42) aggregation after 24 hrs by Thioflavin-T fluorescence assay.
Details: not given
In outline: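 Nonaggregate Aβ1-42 (44 μM working solution) was then added, and plates were agitated at 37 °C for 24 h. Read-out used 10 μM ThT in Na2HPO4 pH 6.5 (ex 450/em 486 nm), in triplicate; IC50 came from % residual aggregate dose-response.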
The term IC50 denotes the concentration that inhibits the measured activity by half. For the molecule `Oc1ccc2ccccc2c1Nc1c(O)ccc2ccccc12`, the IC50 result is given as “ND(Unstable)”.

On to `COc1ccc(Nc2ccccc2)c2ccccc12`, for which the IC50 result is given as “ND(Insoluble)”.

Regarding `COC(=O)c1ccc(Nc2ccc3ccccc3c2O)cc1`, the IC50 result was “ND(Insoluble)”.

Turning to `COc1ccc(S(=O)(=O)c2ccc(OC)c3ccccc23)cc1`, the IC50 result is recorded as “ND(Insoluble)”.

Take `COc1ccc(Sc2ccc(OC)c3ccccc23)cc1`: the IC50 result is “ND(Insoluble)”.

With `OCc1ccc(Nc2ccc(O)c3ccccc23)cc1`, the IC50 result was “ND(Unstable)”.

As to `COC(=O)c1ccc(Nc2ccc(OC)c3ccccc23)cc1`, the IC50 result is given as “ND(Insoluble)”.

Staying with this data set, now noted: read-out: IC50.
As to `COc1c(Nc2ccc(I)cc2)ccc2ccccc12`, the IC50 was > 5 µM.

Regarding `COC(=O)c1ccccc1Nc1c(OC)ccc2ccccc12`, the IC50 was > 5 µM.

As to `COc1c(Nc2ccc(C(=O)O)cc2)ccc2ccccc12`, the IC50 was > 20 µM.

On to `Oc1ccc(Nc2ccc(O)c3ccccc23)cc1`, for which the IC50 turned out to be 1 µM.

Turning to `COc1ccccc1Nc1ccc(OC)c2ccccc12`, the IC50 was > 5 µM.

On to `COc1ccc(I)cc1Nc1ccc(OC)c2ccccc12`, for which the 50% inhibitory concentration (IC50) was > 5 µM.

Consider `O=C(O)c1ccccc1Nc1c(O)ccc2ccccc12`, for which the IC50 came out at 14.1 µM.

In the case of `COC(=O)c1ccc(Nc2cccc3ccccc23)cc1`, the IC50 was > 20 µM.

As to `COC(=O)c1ccccc1Nc1c(O)ccc2ccccc12`, the IC50 is > 20 µM.

In the case of `COC(=O)c1ccc(Nc2ccc(O)c3ccccc23)cc1`, the half-inhibitory concentration (IC50) is 5.1 µM.

As for `Oc1ccc(Sc2ccc(O)c3ccccc23)cc1`, the IC50 stood at 10.9 µM.

As to `O=C1c2ccccc2C(=O)c2c(O)c(O)cc(Nc3ccc(S(=O)(=O)O)cc3)c21`, the IC50 amounted to 1.1 µM.

For the molecule `CSc1ccc(Nc2ccc(N(C)C)c3ccccc23)cc1`, the IC50 turned out to be 2.2 µM.

`COC(=O)c1ccc(Nc2ccc3ccccc3c2OC)cc1`: the IC50 was > 20 µM.

In the case of `COc1c(Nc2ccccc2)ccc2ccccc12`, the IC50 was found to be 33.6 µM.

Take `O=C(O)c1ccc(Nc2ccc(O)c3ccccc23)cc1`: the IC50 stood at 57.4 µM.

For the molecule `COc1ccc(Nc2ccc(OC)c3ccccc23)cc1`, the 50% inhibitory concentration (IC50) was 5.6 µM.

With `COc1ccc(Nc2ccc(OC)c3ccccc23)cc1C(=O)O`, the 50% inhibitory concentration (IC50) was > 80 µM.

As for `O=C(O)c1ccc(Nc2ccc3ccccc3c2O)cc1`, the IC50 amounted to 2.6 µM.

For `O=C(O)c1cc(Nc2ccc(O)c3ccccc23)ccc1O`, the IC50 was 46.1 µM.

Consider `Oc1c(Nc2ccccc2)ccc2ccccc12`, for which the IC50 is 2.4 µM.

As to `O=C(O)c1ccccc1Nc1ccc(CCc2ccc(Cl)c(Cl)c2)cc1`, the IC50 turned out to be 2 µM.

For `O=C(O)c1ccc(Nc2cccc3ccccc23)cc1`, the IC50 was > 100 µM.

Regarding `Fc1ccc(Nc2ccc(F)c3ccccc23)cc1`, the IC50 was > 30 µM.

For the molecule `COc1ccc(Nc2ccc(C(=O)O)cc2)c2ccccc12`, the IC50 is > 60 µM.

Turning to `Oc1ccc(Nc2ccccc2)c2ccccc12`, the IC50 was found to be 5.4 µM.

As for `COc1ccc(Nc2ccc([N+](=O)[O-])c3ccccc23)cc1`, the IC50 came out at 2.7 µM.

For `O=C(O)c1c(Nc2ccc(CCc3ccc(Cl)c(Cl)c3)cc2)cccc1C(F)(F)F`, the IC50 was 0.1 µM.

For `O=S(=O)(c1ccc(O)cc1)c1ccc(O)c2ccccc12`, the half-inhibitory concentration (IC50) is > 100 µM.

For the molecule `O=C(O)c1ccccc1Nc1ccc(CCCc2ccc(Cl)c(Cl)c2)cc1`, the IC50 amounted to 1 µM.

With `CSc1ccc(Nc2ccc(F)c3ccccc23)cc1`, the IC50 is > 5 µM.

Turning to `O=C(O)c1cc2ccccc2c(Cc2c(O)c(C(=O)O)cc3ccccc23)c1O` [PAMOIC ACID], the IC50 was found to be 38.2 µM.

On to `COc1ccc2ccccc2c1Nc1c(OC)ccc2ccccc12`, for which the half-maximal inhibitory concentration (IC50) came out at 5.7 µM.

Tested on in a further data set: not listed separately
Briefly: Tmax in mouse brain at 25 mg/kg, sc. The data set is classed as ADME, organism-based. Details: dose 25 mg/kg, route subcutaneous.
Details: not given
In a few lines: (§1)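 Mice received 25 mg/kg sc in ethanol/PEG-400/saline (10:40:50). Trunk blood and brain were collected at 0–240 min. Plasma and brain homogenate were solid-phase extracted and quantified by RP-HPLC (UV 224 nm, internal standard), n = 3. Cmax and tmax were read directly from the data; brain and plasma AUCt were calculated by the linear trapezoidal rule to give the brain/plasma ratio.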
Broadly, the Tmax is the time at which the peak concentration occurs. Turning to `COc1ccc(Nc2ccc(OC)c3ccccc23)cc1`, the Tmax was 1 h.

The test system of a further data set is Mus musculus. Briefly: Toxicity in mouse assessed as incidence of side effect at 25 mg/kg, sc. The data set is classed as organism-based. More on the design: dose 25 mg/kg, route subcutaneous. The following applies: in vivo.
Consider `COc1ccc(Nc2ccc(OC)c3ccccc23)cc1`, for which the Activity entry was “Non-toxic”.

Tested on in the next data set: not listed separately
Kind of data set: Ratio of drug level from brain to plasma in mouse at 25 mg/kg, sc. The data set is classed as ADME, organism-based. More on the design: dose 25 mg/kg, route subcutaneous. Conditions: read-out: BPR. In a few lines:
as §1
As to `COc1ccc(Nc2ccc(OC)c3ccccc23)cc1`, the Kp stood at 2.

Tested on in another data set: not listed separately
Briefly: Cmax in mouse brain at 25 mg/kg, sc. The data set is classed as ADME, organism-based. More on the design: dose 25 mg/kg, route subcutaneous.
Details: not given
In a few lines:
as §1
In general, Cmax refers to the maximum level reached in the sampled fluid or tissue. Consider `COc1ccc(Nc2ccc(OC)c3ccccc23)cc1`, for which the highest level (Cmax) was 410 ng/mL.

Tested on in another data set: not listed separately
Kind of data set: in vivo. The following applies: rat, brain/plasma, po, 16 mg/kg.
Regarding `Cl.Nc1c2c(nc3ccccc13)CCCC2.O`, the Kp was 5.

The record behind these values is ChEMBL document CHEMBL2169883, “Design, synthesis, and structure-activity relationship of N-arylnaphthylamine derivatives as amyloid aggregation inhibitors” (J Med Chem, 2012).
